Reference: ChEMBL document CHEMBL1921800, “Molecular modeling: a search for a calpain inhibitor as a new treatment for cataractogenesis” (J Med Chem, 2011)
Residues, ends and D or L forms follow the SMILES beside them. *: point of attachment. Tos = Cc1ccc(S(=O)(=O)*)cc1; Ms = CS(=O)(=O)*

Legend:
[1] = target: T1, Calpain-2 catalytic subunit (Homo sapiens, UniProt P17655); test: Inhibition of CAPN2 using BODIPY-labeled casein substrate by fluorometric analysis
T1 sequence (P17655 whole entry): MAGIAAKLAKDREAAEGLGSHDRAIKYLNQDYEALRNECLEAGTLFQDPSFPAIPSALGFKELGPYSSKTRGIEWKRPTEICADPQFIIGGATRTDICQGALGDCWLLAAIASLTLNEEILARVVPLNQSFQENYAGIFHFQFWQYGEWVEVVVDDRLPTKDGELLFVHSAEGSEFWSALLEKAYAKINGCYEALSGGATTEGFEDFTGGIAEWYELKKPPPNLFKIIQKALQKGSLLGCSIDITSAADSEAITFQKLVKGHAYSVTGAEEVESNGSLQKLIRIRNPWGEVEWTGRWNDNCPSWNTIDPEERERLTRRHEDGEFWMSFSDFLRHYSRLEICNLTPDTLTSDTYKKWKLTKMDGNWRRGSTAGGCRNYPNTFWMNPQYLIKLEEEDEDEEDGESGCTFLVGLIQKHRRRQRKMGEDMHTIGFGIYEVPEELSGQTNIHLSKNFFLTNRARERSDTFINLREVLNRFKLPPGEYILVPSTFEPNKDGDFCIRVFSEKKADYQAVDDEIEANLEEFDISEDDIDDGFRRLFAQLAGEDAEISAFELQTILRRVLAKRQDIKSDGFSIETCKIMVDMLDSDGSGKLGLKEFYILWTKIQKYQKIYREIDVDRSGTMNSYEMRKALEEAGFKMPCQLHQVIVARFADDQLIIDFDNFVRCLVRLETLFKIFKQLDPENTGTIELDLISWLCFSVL
Procedure, shortened: (§1)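 Quenched fluorogenic substrate: casein labelled with BODIPY (4,4-difluoro-5,7-dimethyl-4-bora-3a,4a-diaza-s-indacene-3-propionic acid). Proteolysis relieves the quenching, and the resulting rise in fluorescence is the read-out. IC50 was determined with an established protocol at the Lincoln University laboratory.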

[2] = target: T2, Calpain-1 catalytic subunit (Rattus norvegicus, UniProt P97571); test: Inhibition of rat CAPN1 using BODIPY-labeled casein substrate by fluorometric analysis
T2 sequence (P97571 whole entry): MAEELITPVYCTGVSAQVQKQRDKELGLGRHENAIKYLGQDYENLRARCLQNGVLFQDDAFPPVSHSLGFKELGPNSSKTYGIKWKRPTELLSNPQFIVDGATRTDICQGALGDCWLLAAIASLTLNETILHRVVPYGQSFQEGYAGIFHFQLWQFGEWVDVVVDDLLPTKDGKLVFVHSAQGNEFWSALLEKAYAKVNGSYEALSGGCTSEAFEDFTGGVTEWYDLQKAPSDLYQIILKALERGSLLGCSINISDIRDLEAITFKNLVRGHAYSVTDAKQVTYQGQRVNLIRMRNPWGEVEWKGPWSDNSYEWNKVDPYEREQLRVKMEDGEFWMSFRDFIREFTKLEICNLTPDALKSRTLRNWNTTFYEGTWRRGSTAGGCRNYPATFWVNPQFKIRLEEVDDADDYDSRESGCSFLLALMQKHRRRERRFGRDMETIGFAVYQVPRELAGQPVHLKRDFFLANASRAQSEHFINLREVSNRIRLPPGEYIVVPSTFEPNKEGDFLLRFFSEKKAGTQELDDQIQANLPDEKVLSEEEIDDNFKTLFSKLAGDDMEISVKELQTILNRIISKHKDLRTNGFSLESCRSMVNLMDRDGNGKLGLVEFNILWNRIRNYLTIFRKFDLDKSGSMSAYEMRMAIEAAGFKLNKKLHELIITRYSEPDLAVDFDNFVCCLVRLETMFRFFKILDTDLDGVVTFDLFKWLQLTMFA

[3] = Inhibition of ovine CAPN1 using BODIPY-labeled casein substrate by fluorometric analysis; design: species or system Ovis aries; procedure, shortened: as §1
[4] = Inhibition of ovine CAPN2 using BODIPY-labeled casein substrate by fluorometric analysis; design: species or system Ovis aries; procedure, shortened: as §1

SMILES	IC50 [2]	IC50 [3]	IC50 [4]	other results
CC(C)C[C@@H]1NC(=O)[C@@H](NC(=O)OCc2ccccc2)Cc2ccc(cc2)OCCC[C@@H](C=O)NC1=O				IC50 [1]: 850 nM
CC(C)C[C@@H]1NC(=O)[C@@H](NC(=O)OCc2ccccc2)Cc2ccc(cc2)OCCC[C@@H](CO)NC1=O				IC50 [1]: 31000 nM
CC(C)[C@@H]1NC(=O)[C@@H](NC(=O)OCc2ccccc2)Cc2ccc(cc2)OCCCC[C@@H](C=O)NC1=O				IC50 [1]: 85 nM
CC(C)C[C@@H]1NC(=O)[C@@H](NC(=O)OCc2ccccc2)Cc2ccc(cc2)OCCCCSC[C@@H](C=O)NC1=O				IC50 [1]: 1010 nM
CC(C)C[C@@H]1NC(=O)[C@@H](NC(=O)OCc2ccccc2)Cc2ccc(cc2)OCCCCSC[C@@H](CO)NC1=O				IC50 [1]: 28000 nM
CC(C)C[C@@H](C=O)NC(=O)[C@@H](NS(=O)(=O)c1ccc2ccccc2c1)C(C)C	10 nM			
CC(C)[C@H](NS(=O)(=O)c1ccc2ccccc2c1)C(=O)N[C@H](C=O)Cc1ccccc1	14 nM			
CC(C)[C@H](NS(=O)(=O)c1ccc(F)cc1)C(=O)N[C@H](C=O)Cc1ccccc1	27 nM			
CC(C)[C@H](NS(=O)(=O)c1ccc(F)cc1)C(=O)N[C@H](C=O)Cc1c[nH]c2ccccc12	23 nM			
CC(C)[C@H](NS(=O)(=O)c1ccc(F)cc1)C(=O)N[C@@H](C)C=O	630 nM			
CC(C)C[C@@H](C=O)NC(=O)[C@@H](NS(=O)(=O)c1ccc(Cl)cc1)C(C)C	31 nM			
CC(C)[C@H](NS(=O)(=O)c1ccc(Cl)cc1)C(=O)N[C@H](C=O)Cc1ccccc1	14 nM			
CC(C)[C@H](NS(=O)(=O)c1ccc(Cl)cc1)C(=O)N[C@H](C=O)Cc1c[nH]c2ccccc12	13 nM			
CCC[C@H](NS(=O)(=O)c1ccc(F)cc1)C(=O)N[C@H](C=O)CC(C)C	130 nM			
CCCC[C@H](NS(=O)(=O)c1ccc(F)cc1)C(=O)N[C@H](C=O)CC(C)C	260 nM			
CC(C)C[C@@H](C=O)NC(=O)[C@H](C(C)C)N(C)S(=O)(=O)c1ccc(F)cc1	21000 nM			
CC(C)C[C@@H](C=O)NC(=O)[C@@H](NS(=O)(=O)c1ccc(F)cc1)C(C)C		130 nM	80 nM	
CC(C)C[C@@H](C=O)NC(=O)[C@@H](NC(=O)c1ccc[nH]1)C(C)C		650 nM	315 nM	
CC(C)C[C@@H](C=O)NC(=O)[C@@H](NC(=O)c1ccco1)C(C)C		790 nM	135 nM	
CC(C)C[C@@H](C=O)NC(=O)[C@@H](NC(=O)c1cccs1)C(C)C		680 nM	100 nM	
CC(C)C[C@@H](C=O)NC(=O)[C@@H](NC(=O)c1ccc(C=O)o1)C(C)C		960 nM	100 nM	
CC(C)C[C@@H](C=O)NC(=O)[C@@H](NC(=O)c1ccc(C=O)s1)C(C)C		440 nM	85 nM	
Cc1ccc(C(=O)N[C@H](C(=O)N[C@H](C=O)CC(C)C)C(C)C)[nH]1		340 nM	110 nM	
COC(=O)c1ccc(C(=O)N[C@H](C(=O)N[C@H](C=O)CC(C)C)C(C)C)[nH]1		290 nM	140 nM	
CC(C)C[C@@H](C=O)NC(=O)[C@@H](NC(=O)c1cc(C=O)c[nH]1)C(C)C		530 nM	100 nM	
CC(C)C[C@@H](C=O)NC(=O)[C@@H](NC(=O)c1ccc(C=O)[nH]1)C(C)C		290 nM	25 nM	
CC(C)C[C@@H](C=O)NC(=O)[C@@H](NC(=O)c1ccc(C=O)n1C)C(C)C		150 nM	150 nM	
CC(C)C[C@@H](C=O)NC(=O)[C@@H](NS(C)(=O)=O)C(C)C (Ms-Val-Leu-aldehyde)	830 nM			
Cc1ccc(S(=O)(=O)N[C@H](C(=O)N[C@H](C=O)CC(C)C)C(C)C)cc1 (Tos-Val-Leu-aldehyde)	28 nM			
Cc1ccc(S(=O)(=O)N[C@H](C(=O)N[C@H](C=O)Cc2ccccc2)C(C)C)cc1 (Tos-Val-Phe-aldehyde)	18 nM			
